# According to ChEMBL document CHEMBL3414496, “Synthesis and biological evaluation of novel 2-heteroarylimino-1,3-thiazolidin-4-ones as potential anti-tumor agents” (Eur J Med Chem, 2015):
# Activity calls are given as the source filed them. The rule behind the calls is not given here.
# Test system: HT-29
# Assay: Growth inhibition of human HT-29 cells at cytotoxic IC50 level after 3 days by trypan blue dye exclusion assay
# Format: functional
# Details: not given
# Summary of the method: (§1)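 HT29 cells treated 48 h after seeding, dosed daily with daily medium change over three days; drug diluted in DMSO, controls 0.1% (v/v) DMSO. Cells trypsinized, mixed 1:1 with 0.04% trypan blue, live cells counted by hematimeter. Reported as mitotic index (treated/DMSO count); triplicates from two independent experiments.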
row,SMILES,growth inhibition (GI)
1,O=C1N/C(=N/c2csc(-c3ccc(Cl)cc3)c2)S/C1=C\c1ccc2ccccc2c1,50%
2,O=C1N/C(=N/c2nc(-c3ccc(Cl)cc3)cs2)S/C1=C\c1ccc2ccccc2c1,<25%
3,O=C1N/C(=N/c2csc(-c3ccc(Cl)cc3)c2)S/C1=C\c1ccc(Cl)cc1,25%
4,O=C1N/C(=N/c2csc(-c3ccc(Cl)cc3)c2)S/C1=C\c1ccc(F)cc1,25%
5,COc1ccc(-c2cc(/N=C3\SCC(=O)N3c3cccc(OC)c3)cs2)cc1,50%
6,O=C1N/C(=N/c2csc(-c3ccc(Cl)cc3)c2)S/C1=C\c1ccccn1,40%
7,Cc1ccc(/C=C2\S/C(=N\c3nc(-c4ccc(Cl)cc4)cs3)NC2=O)cc1,<25%
8,O=C1N/C(=N/c2csc(-c3ccc(Cl)cc3)c2)S/C1=C\c1ccc(Br)cc1,25%

# Test system: HT-29
# Assay: Cytotoxicity against human HT-29 cells after 72 hrs by MTT assay
# Format: functional, cell-based
# Details: HT-29, 72 h
# Summary of the method: (§2)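 Cells seeded at 10^4/well, exposed 24 h later to graded concentrations (0.01–100 µM) for 72 h at 37°C; MTT 0.5 mg/ml for 2 h, formazan dissolved in DMSO, absorbance at 570 nm. […] Colon lines in DMEM, breast lines in RPMI, both with 10% FCS.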
row,SMILES,IC50
1,O=C1CS/C(=N\c2csc(-c3ccc(Cl)cc3)c2)N1,17.1 µM
2,COc1cccc(N2C(=O)CS/C2=N\c2csc(-c3ccccc3)c2)c1,38.3 µM
3,O=C1CS/C(=N\c2csc(-c3ccc(Cl)cc3)c2)N1c1ccc(Cl)cc1,36.6 µM
4,O=C1N/C(=N/c2csc(-c3ccc(Cl)cc3)c2)S/C1=C\c1ccc2ccccc2c1,3.7 µM
5,CN(C)c1ccc(N2C(=O)CS/C2=N\c2csc(-c3ccc(Cl)cc3)c2)cc1,29.2 µM
6,O=C1N/C(=N/c2nc(-c3ccc(Cl)cc3)cs2)S/C1=C\c1ccc2ccccc2c1,1.8 µM
7,COc1ccc(N2C(=O)CS/C2=N\c2csc(-c3ccc(Cl)cc3)c2)cc1OC,14.1 µM
8,O=C1N/C(=N/c2csc(-c3ccc(Cl)cc3)c2)S/C1=C\c1ccc(Cl)cc1,2.8 µM
9,COc1cccc(N2C(=O)CS/C2=N\c2csc(-c3ccc(C)cc3)c2)c1,> 50 µM
10,O=C1N/C(=N/c2csc(-c3ccc(Cl)cc3)c2)S/C1=C\c1ccc(F)cc1,4.1 µM
11,Cc1ccc(N2C(=O)CS/C2=N\c2csc(-c3ccc(Cl)cc3)c2)cc1,28.9 µM
12,COc1ccc(-c2cc(/N=C3\SCC(=O)N3c3cccc(OC)c3)cs2)cc1,11.7 µM
13,O=C1N/C(=N/c2csc(-c3ccc(Cl)cc3)c2)S/C1=C\c1ccccn1,11.5 µM
14,Cc1ccc(/C=C2\S/C(=N\c3nc(-c4ccc(Cl)cc4)cs3)NC2=O)cc1,0.5 µM
15,O=C1N/C(=N/c2csc(-c3ccc(Cl)cc3)c2)S/C1=C\c1ccc(Br)cc1,2 µM

# Test system: HT-29
# Assay: Induction of cell cycle arrest in human HT-29 cells assessed as increase in accumulation at G0/G1 phase at 0.5 to 10 uM by propidium iodide staining based flow cytometry
# Format: functional
# Details: not given
row,SMILES,Activity
1,COc1ccc(-c2cc(/N=C3\SCC(=O)N3c3cccc(OC)c3)cs2)cc1,Active

# Test system: HT-29
# Assay: Induction of cell cycle arrest in human HT-29 cells assessed as accumulation at subG1 phase at 0.5 to 10 uM by propidium iodide staining based flow cytometry
# Format: functional
# Details: not given
row,SMILES,Activity
1,COc1ccc(-c2cc(/N=C3\SCC(=O)N3c3cccc(OC)c3)cs2)cc1,inactive
2,O=C1N/C(=N/c2csc(-c3ccc(Cl)cc3)c2)S/C1=C\c1ccccn1,inactive
3,O=C1N/C(=N/c2csc(-c3ccc(Cl)cc3)c2)S/C1=C\c1ccc(Br)cc1,inactive

# Test system: HT-29
# Assay: Induction of cell cycle arrest in human HT-29 cells assessed as increase in accumulation at S phase at 0.5 to 10 uM by propidium iodide staining based flow cytometry
# Format: functional
# Details: not given
row,SMILES,Activity
1,O=C1N/C(=N/c2csc(-c3ccc(Cl)cc3)c2)S/C1=C\c1ccccn1,Active
2,O=C1N/C(=N/c2csc(-c3ccc(Cl)cc3)c2)S/C1=C\c1ccc(Br)cc1,Active

# Test system: SW-620
# Assay: Cytotoxicity against human SW620 cells after 72 hrs by MTT assay
# Format: functional, cell-based
# Details: SW-620, 72 h
# Summary of the method: as §2
row,SMILES,IC50
1,O=C1CS/C(=N\c2csc(-c3ccc(Cl)cc3)c2)N1,> 50 µM
2,O=C1CS/C(=N\c2csc(-c3ccc(Cl)cc3)c2)N1c1ccc(Cl)cc1,> 50 µM
3,O=C1N/C(=N/c2csc(-c3ccc(Cl)cc3)c2)S/C1=C\c1ccc2ccccc2c1,> 50 µM
4,O=C1N/C(=N/c2nc(-c3ccc(Cl)cc3)cs2)S/C1=C\c1ccc2ccccc2c1,20.3 µM
5,COc1ccc(N2C(=O)CS/C2=N\c2csc(-c3ccc(Cl)cc3)c2)cc1OC,> 50 µM
6,O=C1N/C(=N/c2csc(-c3ccc(Cl)cc3)c2)S/C1=C\c1ccc(Cl)cc1,4.6 µM
7,COc1cccc(N2C(=O)CS/C2=N\c2csc(-c3ccc(C)cc3)c2)c1,> 50 µM
8,O=C1N/C(=N/c2csc(-c3ccc(Cl)cc3)c2)S/C1=C\c1ccc(F)cc1,8.7 µM
9,Cc1ccc(N2C(=O)CS/C2=N\c2csc(-c3ccc(Cl)cc3)c2)cc1,> 50 µM
10,COc1ccc(-c2cc(/N=C3\SCC(=O)N3c3cccc(OC)c3)cs2)cc1,3.5 µM
11,O=C1N/C(=N/c2csc(-c3ccc(Cl)cc3)c2)S/C1=C\c1ccccn1,> 50 µM
12,Cc1ccc(/C=C2\S/C(=N\c3nc(-c4ccc(Cl)cc4)cs3)NC2=O)cc1,0.89 µM
13,O=C1N/C(=N/c2csc(-c3ccc(Cl)cc3)c2)S/C1=C\c1ccc(Br)cc1,0.7 µM

# Test system: MCF7
# Assay: Cytotoxicity against human MCF7 cells after 72 hrs by MTT assay
# Format: functional, cell-based
# Details: MCF7, 72 h
# Summary of the method: as §2
row,SMILES,IC50
1,O=C1CS/C(=N\c2csc(-c3ccc(Cl)cc3)c2)N1,> 50 µM
2,O=C1CS/C(=N\c2csc(-c3ccc(Cl)cc3)c2)N1c1ccc(Cl)cc1,> 50 µM
3,O=C1N/C(=N/c2csc(-c3ccc(Cl)cc3)c2)S/C1=C\c1ccc2ccccc2c1,1.2 µM
4,CN(C)c1ccc(N2C(=O)CS/C2=N\c2csc(-c3ccc(Cl)cc3)c2)cc1,> 50 µM
5,O=C1N/C(=N/c2nc(-c3ccc(Cl)cc3)cs2)S/C1=C\c1ccc2ccccc2c1,0.3 µM
6,COc1ccc(N2C(=O)CS/C2=N\c2csc(-c3ccc(Cl)cc3)c2)cc1OC,18.7 µM
7,O=C1N/C(=N/c2csc(-c3ccc(Cl)cc3)c2)S/C1=C\c1ccc(Cl)cc1,6.7 µM
8,COc1cccc(N2C(=O)CS/C2=N\c2csc(-c3ccc(C)cc3)c2)c1,> 50 µM
9,O=C1N/C(=N/c2csc(-c3ccc(Cl)cc3)c2)S/C1=C\c1ccc(F)cc1,> 50 µM
10,Cc1ccc(N2C(=O)CS/C2=N\c2csc(-c3ccc(Cl)cc3)c2)cc1,> 50 µM
11,COc1ccc(-c2cc(/N=C3\SCC(=O)N3c3cccc(OC)c3)cs2)cc1,1.9 µM
12,O=C1N/C(=N/c2csc(-c3ccc(Cl)cc3)c2)S/C1=C\c1ccccn1,30.2 µM
13,Cc1ccc(/C=C2\S/C(=N\c3nc(-c4ccc(Cl)cc4)cs3)NC2=O)cc1,0.4 µM
14,O=C1N/C(=N/c2csc(-c3ccc(Cl)cc3)c2)S/C1=C\c1ccc(Br)cc1,2.5 µM

# Test system: MDA-MB-231
# Assay: Cytotoxicity against human MDA-MB-231 cells after 72 hrs by MTT assay
# Format: functional, cell-based
# Details: MDA-MB-231, 72 h
# Summary of the method: as §2
row,SMILES,IC50
1,O=C1CS/C(=N\c2csc(-c3ccc(Cl)cc3)c2)N1,> 50 µM
2,O=C1N/C(=N/c2csc(-c3ccc(Cl)cc3)c2)S/C1=C\c1ccc2ccccc2c1,1.8 µM
3,O=C1N/C(=N/c2nc(-c3ccc(Cl)cc3)cs2)S/C1=C\c1ccc2ccccc2c1,0.9 µM
4,COc1ccc(N2C(=O)CS/C2=N\c2csc(-c3ccc(Cl)cc3)c2)cc1OC,46.9 µM
5,O=C1N/C(=N/c2csc(-c3ccc(Cl)cc3)c2)S/C1=C\c1ccc(Cl)cc1,6.4 µM
6,COc1cccc(N2C(=O)CS/C2=N\c2csc(-c3ccc(C)cc3)c2)c1,> 50 µM
7,COc1ccc(-c2cc(/N=C3\SCC(=O)N3c3cccc(OC)c3)cs2)cc1,2.7 µM
8,O=C1N/C(=N/c2csc(-c3ccc(Cl)cc3)c2)S/C1=C\c1ccccn1,10.9 µM
9,Cc1ccc(/C=C2\S/C(=N\c3nc(-c4ccc(Cl)cc4)cs3)NC2=O)cc1,0.8 µM
10,O=C1N/C(=N/c2csc(-c3ccc(Cl)cc3)c2)S/C1=C\c1ccc(Br)cc1,3.5 µM

# Test system: HT-29
# Assay: Growth inhibition of human HT-29 cells at 0.5 to 10 uM after 3 days by trypan blue dye exclusion assay
# Format: functional
# Details: not given
# Summary of the method: as §1
row,SMILES,growth inhibition (GI)
1,O=C1N/C(=N/c2nc(-c3ccc(Cl)cc3)cs2)S/C1=C\c1ccc2ccccc2c1,<5%

# Test system: HT-29
# Assay: Growth inhibition of human HT-29 cells at 10 uM after 3 days by trypan blue dye exclusion assay
# Format: functional
# Details: HT-29, 72 h, read-out: GI
# Summary of the method: as §1
row,SMILES,inhibition of growth at 10 µM
1,Cc1ccc(/C=C2\S/C(=N\c3nc(-c4ccc(Cl)cc4)cs3)NC2=O)cc1,40%

# Test system: not listed separately
# Assay: Cytotoxicity against human HCT116 cells after 72 hrs by MTT assay
# Format: functional, cell-based
# Details: HCT-116, 72 h
# Summary of the method: as §2
row,SMILES,IC50
1,O=C1CS/C(=N\c2csc(-c3ccc(Cl)cc3)c2)N1,> 50 µM
2,O=C1N/C(=N/c2csc(-c3ccc(Cl)cc3)c2)S/C1=C\c1ccc2ccccc2c1,3 µM
3,O=C1N/C(=N/c2nc(-c3ccc(Cl)cc3)cs2)S/C1=C\c1ccc2ccccc2c1,1.2 µM
4,COc1ccc(N2C(=O)CS/C2=N\c2csc(-c3ccc(Cl)cc3)c2)cc1OC,49.8 µM
5,O=C1N/C(=N/c2csc(-c3ccc(Cl)cc3)c2)S/C1=C\c1ccc(Cl)cc1,11.6 µM
6,COc1cccc(N2C(=O)CS/C2=N\c2csc(-c3ccc(C)cc3)c2)c1,41 µM
7,O=C1N/C(=N/c2csc(-c3ccc(Cl)cc3)c2)S/C1=C\c1ccc(F)cc1,7.4 µM
8,COc1ccc(-c2cc(/N=C3\SCC(=O)N3c3cccc(OC)c3)cs2)cc1,2.7 µM
9,O=C1N/C(=N/c2csc(-c3ccc(Cl)cc3)c2)S/C1=C\c1ccccn1,21.6 µM
10,Cc1ccc(/C=C2\S/C(=N\c3nc(-c4ccc(Cl)cc4)cs3)NC2=O)cc1,0.5 µM
11,O=C1N/C(=N/c2csc(-c3ccc(Cl)cc3)c2)S/C1=C\c1ccc(Br)cc1,3.3 µM
